SENP6 block – SENP6 protease inhibitors, primary screen, biochemical, luminescence, uHTS; hit rate 1.8% among 330,000; inhibition, % at 10 µM; Recombinant SENP6 catalytic domain, aminoluciferin luminescence;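 active = inhibition above about 50% at the single tested dose, limit read from the data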;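 note: plate controls were DMSO wells with enzyme for no effect and DMSO wells lacking enzyme for full effect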
SENP7 block – SENP7 protease inhibitors, primary screen, biochemical, luminescence, uHTS | inhibition, % at 5 µM | hit rate 1.5% among 330,000 | AID 434973, 2010 | recombinant SENP7, Z-RLRGG-aminoluciferin luminescence, 40 min | Sentrin-specific protease 7 (Homo sapiens), Q9BQF6;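 active = inhibition above about 50% at the single test dose, limit read from the data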;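 note: plate controls were DMSO with enzyme for no effect and no enzyme buffer wells for full effect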
SENP1 FRET inh – human SENP1 catalytic domain inhibitors, primary screen, biochemical, FRET, uHTS | AID 624204, 2012 | recombinant SENP1 catalytic domain, CyPet-SUMO1-YPet FRET cleavage | hit rate 0.21% among 360,000 | Sentrin-specific protease 1 (Homo sapiens), Q9P0U3 | inhibition, % at 10 µM;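 active = inhibition at least 30% at 10 µM, raw YFP signal under a set limit, fluorescence ratio 0.5 to 1.5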;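 note: 0% = enzyme with DMSO and 100% = no enzyme wells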
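Test system: human SENP1 catalytic domain; medium: Tris pH 8 buffer plus EDTA, NaCl, BME, BSA, NP40, catalase; incubation: 50 min reaction at room temperature; technique: FRET, CFP and YFP emission; controls: no-enzyme low control and enzyme-plus-DMSO high control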
SENP8 block-1 – SENP8 protease inhibitors, primary screen, biochemical, luminescence. Sentrin-specific protease 8 (Homo sapiens), Q96LD8. purified SENP8, Z-RLRGG-aminoluciferin cleavage. hit rate 1.2% among 330,000. inhibition, % at 10 µM; in the data active = inhibition above about 50%
Target sequence (Q96LD8 whole entry, looked up): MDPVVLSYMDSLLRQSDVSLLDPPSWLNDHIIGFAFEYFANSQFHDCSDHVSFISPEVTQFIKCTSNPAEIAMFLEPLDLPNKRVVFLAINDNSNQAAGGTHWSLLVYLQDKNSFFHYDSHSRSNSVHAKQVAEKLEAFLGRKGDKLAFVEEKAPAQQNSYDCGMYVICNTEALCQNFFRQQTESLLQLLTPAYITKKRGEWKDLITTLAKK
SENP8 block-2 – human SENP8 protease inhibitors, primary screen, biochemical, fluorescence, Nedd8 protein substrate, uHTS. hit rate 0.64% among 360,000. recombinant SENP8. inhibition, % at 20 µM. Sentrin-specific protease 8 (Homo sapiens), Q96LD8; in the data active = inhibition mostly above about 40%, no sharp cut-off; inactive = mostly below about 27%
SENP8 conf – SENP8 protease inhibitors, retest, confirmation, biochemical, luminescence, single concentration | shares compounds with SENP7 block | Recombinant SENP8, Z-RLRGG-aminoluciferin luminescence, 60 min | inhibition, % at 12.5 µM | hit rate 40% among 6,200 | AID 488912, 2010;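 active = mean inhibition across replicates above about 50%, limit read from the data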
SENP6 conf – SENP6 protease inhibitors, confirmation, biochemical, luminescence, single concentration; recombinant SENP6, Z-RLRGG-aminoluciferin luminescence; hit rate 58% among 6,200; inhibition, % at 12.5 µM; shares compounds with SENP7 block; AID 488915, 2010
SENP7 conf – SENP7 protease inhibitors, retest, confirmation, biochemical, luminescence, single concentration. shares compounds with SENP7 block. recombinant SENP7, Z-RLRGG-aminoluciferin luminescence, 40 min. inhibition, % at 12.5 µM. hit rate 69% among 6,200. AID 488917, 2010
Casp3 select – caspase-3 protease inhibitors, confirmation, selectivity assay for SENP inhibitor project, biochemical, single concentration. hit rate 60% among 6,200. purified caspase-3, Z-DEVD-aminoluciferin luminescence, 60 min. AID 488918, 2010. inhibition, % at 12.5 µM. shares compounds with SENP7 block;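 active = mean inhibition above about 50%, limit read from the data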;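 note: plate controls were enzyme with DMSO for no effect and wells without caspase-3 for full effect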
Target sequence (P42574 28-227 limits assumed): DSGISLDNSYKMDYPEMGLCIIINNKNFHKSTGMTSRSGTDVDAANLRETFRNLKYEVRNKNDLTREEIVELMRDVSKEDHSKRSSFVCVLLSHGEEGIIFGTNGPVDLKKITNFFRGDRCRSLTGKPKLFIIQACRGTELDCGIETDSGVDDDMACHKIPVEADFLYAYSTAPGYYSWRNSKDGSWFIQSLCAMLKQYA
SENP luc ctr – luminescence interference (SENP counter-screen); hit rate 39% among 6,200; Pre-incubated SENP8/Z-RLRGG-aminoluciferin, luciferase luminescence interference; AID 488919; shares compounds with SENP7 block; inhibition, % at 12.5 µM;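 active = mean inhibition above about 50% when retested at one dose, limit read from the data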;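 note: plate controls were DMSO wells with completed reaction for no effect and substrate without enzyme for full effect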
* hit, by the source's call; i = inactive; x = not tested or not shown. The list is not random: actives were taken first. Their share in the collection is about 2.5%.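 Rule for the calls, unless noted: active = mean inhibition above about 50% in the one-dose retest (limit read from the data); inactive = the rest.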

SMILES | SENP6 block | SENP7 block | SENP1 FRET inh | SENP8 block-1 | SENP8 block-2 | SENP8 conf | SENP6 conf | SENP7 conf | Casp3 select | SENP luc ctr
O=C(CCN1C(=O)/C(=C/c2ccc3c(c2)OCO3)SC1=S)Nc1cccc(C(=O)O)c1 | 9 | -16 | -39 | 0 | 29 | x | x | x | x | x
O=C(Nc1ccc2c(c1)OCCO2)c1coc2ccccc2c1=O | 98* | 98* | -50 | 86* | -226 | 86* | 85* | 92* | 71* | 14
CC(C)(C)c1ccc(C(=O)Nc2ccc(F)cc2)s1 | 84* | 73* | -1 | 80* | 4 | 58* | 73* | 95* | 65* | 35
Cc1cc(/C=C2\SC(=O)N(C)C2=O)c(C)n1-c1ccc(O)cc1 | 61* | -1 | -28 | 16 | -93 | 74* | 72* | 84* | 30 | 69*
Cn1nc(C(C)(C)C)cc1C(=O)N1CCCC(C)(C(=O)NS(=O)(=O)C2CC2)C1 (centres undefined) | x | x | -1 | x | 11 | x | x | x | x | x
O=C(O)CC1c2ccccc2CCN1S(=O)(=O)c1ccccc1 (centres undefined) | -3 | 3 | -1 | -1 | 18 | x | x | x | x | x
O=[N+]([O-])c1ccc(N2CCSCC2)cc1 | -27 | -5 | -2 | -9 | 10 | x | x | x | x | x
O=c1[nH]ncc(N/N=C\c2ccc(O)cc2O)c1Cl | 69* | 65* | 1 | 63* | -161 | 66* | 64* | 87* | 81* | 62*
CN1CCN(C(=O)CCc2nc3ccccc3n2-c2ccccc2)CC1 | 6 | 7 | 3 | -2 | 6 | x | x | x | x | x
Cc1cc(-c2nc3ccccc3[nH]2)ccc1N | 50* | 91* | -2 | 70* | -392 | 87* | 86* | 99* | 93* | 87*
Cc1ccc(-c2csc(NC(=O)c3ccccc3Cl)c2C(=O)O)cc1 | 46 | 4 | 3 | 29 | -8 | x | x | x | x | x
COc1cccc(COC(=O)c2ccc3c(c2)NC(=O)C(C)S3)c1OC (centres undefined) | -16 | 3 | -2 | 6 | 0 | x | x | x | x | x
CCCSc1cc(NCCOC(C)=O)c([N+](=O)[O-])c2nonc12 | 0 | 8 | -23 | -7 | 26 | x | x | x | x | x
O=C(c1ccco1)c1coc2c1cc(O)c1ccccc12 | 60* | 20 | 1 | -5 | 21 | -14 | 7 | -1 | 1 | -3
N#C/C(=N\Nc1cccc(Cl)c1)C(=O)c1ccccc1 | 87* | 15 | 1 | 69* | 31 | -22 | 74* | 76* | 20 | 72*
Cc1ccc(C(=O)/C=C/Nc2ccccc2C(N)=O)cc1 | 95* | 90* | -86 | 86* | i | 22 | 90* | 102* | 94* | 48
Cc1ccn2c(C(=O)c3ccc(Cl)cc3)cnc2c1 | 70* | 52* | -1 | 31 | -24 | 28 | 34 | 70* | 62* | 48
COCCCNC(=S)N1CCN(C(c2ccccc2)c2ccccc2)CC1 | 2 | 0 | -1 | 11 | 14 | x | x | x | x | x
Cn1c(=O)c2c(nc(NCC3CCCO3)n2C)n(C)c1=O (centres undefined) | 7 | 51* | 2 | -2 | 3 | 4 | 6 | 12 | 8 | 3
Oc1ccc2ccccc2c1/C=N/Nc1ccccc1 | -17 | -3 | -27 | -11 | -56 | x | x | x | x | x

Source: PubChem (Sanford-Burnham Center for Chemical Genomics)
